# Assay results reported in ChEMBL document CHEMBL4002611, “Discovery of medium ring thiophosphorus based heterocycles as antiproliferative agents” (Bioorg Med Chem Lett, 2017).
# How the values were obtained:
# [1] = system: MCF7; assay: Antiproliferative activity against human MCF7 cells after 4 days by crystal violet staining based spectrophotometric method; assay type: functional, cell-based; conditions: MCF7, 96 h
# [2] = system: SK-OV-3; assay: Antiproliferative activity against human SKOV3 cells after 4 days by crystal violet staining based spectrophotometric method; assay type: functional, cell-based; conditions: SK-OV-3, 96 h
# [3] = system: WI-38; assay: Antiproliferative activity against human WI38 cells after 4 days by crystal violet staining based spectrophotometric method; assay type: ADME, cell-based; conditions: WI-38, 96 h
# [4] = Drug metabolism in human MCF7 cells assessed as H2S release from compound at 400 uM incubated for 5 hrs by confocal microscopic assay; assay type: ADME, cell-based; conditions: mcf7, 5 h
# Summary of the method: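 MCF-7 cells loaded with an H₂S-sensitive fluorescent probe for 2 h at 37 °C, washed, then exposed to H₂S donors for 5 h before confocal imaging. Controls were untreated cells, probe alone, and NaHS.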
# [5] = system: MCF7; assay: Antiproliferative activity against human MCF7 cells after 72 hrs in presence of 1 uM Na2S by MTT assay; assay type: functional, cell-based; conditions: MCF7, 72 h
# Summary of the method: (§1)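 Na₂S, which forms H₂S immediately in water, was added together with the test compound to MCF7 cells as a single administration. Proliferation was read by MTT assay.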
# [6] = system: MCF7; assay: Antiproliferative activity against human MCF7 cells after 72 hrs in presence of 10 uM Na2S by MTT assay; assay type: functional, cell-based; conditions: MCF7, 72 h; summary of the method: as §1
# [7] = system: MCF7; assay: Antiproliferative activity against human MCF7 cells after 72 hrs in presence of 100 uM Na2S by MTT assay; assay type: functional, cell-based; conditions: MCF7, 72 h; summary of the method: as §1
# [8] = Drug metabolism in pH 7.4 PBS buffer assessed as H2S release from compound at 5 mM incubated for 4 days by DNS-Az probe based fluorescence assay; assay type: physicochemical; conditions: pH 7.4, 96 h, 5000 µM
# Summary of the method: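 H₂S release in solution was measured with an H₂S-specific dansyl azide fluorescent probe after incubation at 37 °C for 4 days, against a blank sample.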
# [9] = Therapeutic index, ratio of IC50 for human WI38 cells to IC50 for human MCF7 cells
# [10] = Permeability of the compound by PAMPA; assay type: physicochemical; conditions: read-out: permeability
SMILES,IC50 [1],IC50 [2],IC50 [3],also measured
S=P1(c2ccc(Oc3ccccc3)cc2)Nc2ccccc2CO1 (stereo not given),29.4 µM,48.4 µM,108 µM,
S=P1(c2ccccc2)Nc2ccccc2O1 (stereo not given),,,> 50 µM,Drug metabolism [4]: Metabolite_Detected
S=P1(c2ccc(Oc3ccccc3)cc2)N[C@@H](c2ccccc2)[C@H](c2ccccc2)N1,> 400 µM,49 µM,,
COc1ccc(P2(=S)Nc3ccc(Cl)cc3N2)cc1 (stereo not given),> 400 µM,> 400 µM,,
S=P1(c2ccccc2)OCc2cccc3cccc(c23)CO1,71.1 µM,51.1 µM,76.2 µM,
COc1ccc2c(c1)NP(=S)(c1ccc(Oc3ccccc3)cc1)O2 (stereo not given),32.1 µM,27.9 µM,,
COc1ccc2c(c1)NP(=S)(c1ccccc1)O2 (stereo not given),26.2 µM,24.1 µM,,
S=P1(c2ccccc2)OCC2C3CCC(O3)C2CO1 (stereo not given),> 400 µM,> 400 µM,> 400 µM,
S=P1(c2ccccc2)N[C@@H](c2ccccc2)[C@H](c2ccccc2)N1,165 µM,164 µM,145 µM,
COc1ccc(P2(=S)Nc3ccccc3CO2)cc1 (stereo not given),200 µM,91.4 µM,392 µM,
COc1ccc(P2(=S)Oc3ccccc3-c3ccccc3O2)cc1,0.76 to 0.82 µM,0.76 µM,1.38 µM,IC50 [5]: 1.17 µM; IC50 [6]: 1.01 µM; IC50 [7]: 1.44 µM; Drug metabolism [4]: Metabolite_Detected; H2S released [8]: 2 µM; Ratio IC50 [9]: 2
COc1ccc(P2(=S)Oc3ccc(Br)cc3-c3cc(Br)ccc3O2)cc1,> 400 µM,> 400 µM,,H2S released [8]: Not Active
S=P(S)(NCc1ccccc1)c1ccc(Oc2ccccc2)cc1 (stereo not given),,47 µM,104 µM,Papp [10]: 1.9 ×10⁻⁶ cm/s; Drug metabolism [4]: Metabolite_Detected
S=P1(c2ccccc2)OCc2ccccc2CO1,> 400 µM,51.2 µM,134 µM,
S=P1(c2ccccc2)Oc2ccc(Br)cc2-c2cc(Br)ccc2O1,> 400 µM,> 400 µM,,
O=S(=O)(c1ccc(Cl)cc1)N1c2ccccc2OP1(=S)c1ccccc1 (stereo not given),107 µM,110 µM,,
S=P1(c2ccccc2)NCc2ccccc2N1 (stereo not given),> 400 µM,> 400 µM,173 µM,
S=P1(c2ccccc2)Oc2ccc(-c3ccccc3)cc2-c2cc(-c3ccccc3)ccc2O1,> 400 µM,> 400 µM,,
Cc1ccc(S(=O)(=O)N2c3ccccc3OP2(=S)c2ccccc2)cc1 (stereo not given),181 µM,230 µM,353 µM,
COc1ccc(P2(=O)Oc3ccccc3-c3ccccc3O2)cc1,11 to 69 µM,5.94 µM,18.6 µM,IC50 [5]: 59 µM; IC50 [6]: 52.9 µM; IC50 [7]: 50.6 µM
COc1ccc(P2(=S)OC[C@@H]3OC(C)(C)O[C@H]3CO2)cc1,> 400 µM,374 µM,> 400 µM,H2S released [8]: Not Active
COc1ccc(P2(=S)Oc3ccccc3O2)cc1,281 µM,193 µM,250 µM,
S=P1(c2ccc(Oc3ccccc3)cc2)Nc2ccccc2O1 (stereo not given),73.9 µM,45.8 µM,125 µM,
S=P1(c2ccccc2)Oc2ccccc2-c2ccccc2O1,140 µM,103 µM,400 µM,H2S released [8]: Not Active; Ratio IC50 [9]: 3
COc1cccc2c1OP(=S)(c1ccccc1)O2 (stereo not given),40.7 µM,29.7 µM,40.3 µM,
